22 molecules from ChEMBL document CHEMBL3600323, “Structure-Activity and Structure-Property Relationship and Exploratory in Vivo Evaluation of the Nanomolar Keap1-Nrf2 Protein-Protein Interaction Inhibitor” (J Med Chem, 2015) can be followed below.

≈ marks a conversion by molar mass, not a printed value. Calls of active or inactive are those of the source. The calls are words filed in the database; no cut-off is given here.

Series [1] in a line: Solubility of the compound. It counts as physicochemical. In short, it runs like this:
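Intrinsic solubility determined by the pH-metric method, a potentiometric acid−base titration, using the pSOL model.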

Series [2] is described as follows: Lipophilicity, log D of the compound. It counts as physicochemical. Conditions: octanol/water. In short, it runs like this:
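log D at pH 7.4 measured by Avdeef−Bucher potentiometric titration on a Gemini Profiler instrument.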

In a further series the target is Keap1/Nrf2 (Homo sapiens, UniProt Q14145). The experiment in a line: Inhibition of Keap1 Kelch domain-Nrf2 ETGE (unknown origin) protein-protein interaction incubated for 30 mins by fluorescence polarization competition assay. A general note: In fluorescence polarisation assays a small probe gives low polarisation when free and higher when bound to something large.
Sequence of Keap1/Nrf2 (Q16236 whole entry, the tested form may be a part): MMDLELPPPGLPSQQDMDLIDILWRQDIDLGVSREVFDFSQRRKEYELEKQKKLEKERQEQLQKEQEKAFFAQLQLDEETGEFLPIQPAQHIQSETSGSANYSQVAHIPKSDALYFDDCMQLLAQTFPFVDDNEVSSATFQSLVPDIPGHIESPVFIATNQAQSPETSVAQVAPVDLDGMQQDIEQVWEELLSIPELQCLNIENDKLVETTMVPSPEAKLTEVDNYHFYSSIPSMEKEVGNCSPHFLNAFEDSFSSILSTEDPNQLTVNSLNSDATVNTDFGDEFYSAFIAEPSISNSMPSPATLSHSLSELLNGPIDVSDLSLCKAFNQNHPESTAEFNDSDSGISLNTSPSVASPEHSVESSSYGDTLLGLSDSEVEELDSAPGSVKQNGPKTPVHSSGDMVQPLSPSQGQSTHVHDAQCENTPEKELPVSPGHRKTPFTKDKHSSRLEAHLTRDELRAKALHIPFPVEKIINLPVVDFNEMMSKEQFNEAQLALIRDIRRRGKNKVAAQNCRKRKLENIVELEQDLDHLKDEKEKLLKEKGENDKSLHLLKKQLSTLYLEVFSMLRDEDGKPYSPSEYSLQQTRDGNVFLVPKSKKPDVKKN
Sequence of Keap1/Nrf2 (Q14145 whole entry, the tested form may be a part): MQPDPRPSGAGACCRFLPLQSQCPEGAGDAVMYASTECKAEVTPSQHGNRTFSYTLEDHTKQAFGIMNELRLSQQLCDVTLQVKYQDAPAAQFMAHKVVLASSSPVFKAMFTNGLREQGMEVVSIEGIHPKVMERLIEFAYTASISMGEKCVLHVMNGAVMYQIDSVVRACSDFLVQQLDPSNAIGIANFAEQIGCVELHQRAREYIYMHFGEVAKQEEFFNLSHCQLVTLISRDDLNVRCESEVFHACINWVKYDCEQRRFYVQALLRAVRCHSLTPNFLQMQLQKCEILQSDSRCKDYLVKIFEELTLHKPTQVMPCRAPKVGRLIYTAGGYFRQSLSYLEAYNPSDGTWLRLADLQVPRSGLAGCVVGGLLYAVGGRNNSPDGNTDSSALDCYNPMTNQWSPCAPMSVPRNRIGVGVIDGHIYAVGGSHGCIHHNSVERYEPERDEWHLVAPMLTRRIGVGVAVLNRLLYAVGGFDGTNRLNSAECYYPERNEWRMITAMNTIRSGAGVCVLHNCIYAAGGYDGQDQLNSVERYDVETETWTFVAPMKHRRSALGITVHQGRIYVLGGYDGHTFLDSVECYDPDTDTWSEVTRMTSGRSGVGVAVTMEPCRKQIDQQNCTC

The subject of series [3] is Mus musculus. The experiment in a line: Anti-inflammatory in LPS-challenged C57BL/6 mouse model of acute inflammation assessed as reduction in IL12 level at 10 mg/kg, ip for 3 days pre-treated for 3 days followed by LPS challenge 24 hrs after last dose and measured 5 hrs post LPS challenge by ELISA method. It counts as functional, organism-based. In a few lines: (§1)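 Female C57BL/6 mice (12−16 weeks), randomised, n = 10 per group; single daily IP injection on days −3, −2, −1, then 300 μg LPS IP 24 h after the last dose (day 0). Controls were saline-only and saline plus LPS, with dexamethasone 10 mg/kg/day as positive control. Sera taken 5 h post-LPS; plasma frozen at −20 °C and cytokines read by double-sandwich ELISA; mean ± SEM.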
(In general: An ELISA detects its analyte on a solid surface through an enzyme-linked reagent.)

The test system of series [4] is Mus musculus. The experiment in a line: Anti-inflammatory in LPS-challenged C57BL/6 mouse model of acute inflammation assessed as reduction in IFNgamma level at 10 mg/kg, ip for 3 days pre-treated for 3 days followed by LPS challenge 24 hrs after last dose and measured 5 hrs post LPS challenge by ELISA method. Format: functional, organism-based. In short, it runs like this:
as §1

Series [5] concerns Mus musculus. The experiment in a line: Anti-inflammatory in LPS-challenged C57BL/6 mouse model of acute inflammation assessed as reduction in TNFalpha level at 10 mg/kg, ip for 3 days pre-treated for 3 days followed by LPS challenge 24 hrs after last dose and measured 5 hrs post LPS challenge by ELISA method. Format: functional, organism-based. In a few lines:
as §1

Series [6] concerns Mus musculus. The series can be described thus: Anti-inflammatory in LPS-challenged C57BL/6 mouse model of acute inflammation assessed as reduction in IL6 level at 10 mg/kg, ip for 3 days pre-treated for 3 days followed by LPS challenge 24 hrs after last dose and measured 5 hrs post LPS challenge by ELISA method. It counts as functional, organism-based. In short, it runs like this:
as §1

In series [7] the test system is Mus musculus. The experiment in a line: Anti-inflammatory in LPS-challenged C57BL/6 mouse model of acute inflammation assessed as reduction in IL17 level at 10 mg/kg, ip for 3 days pre-treated for 3 days followed by LPS challenge 24 hrs after last dose and measured 5 hrs post LPS challenge by ELISA method. It counts as functional, organism-based. In short, it runs like this:
as §1

The test system of series [8] is Mus musculus. The series can be described thus: Toxicity in LPS-challenged C57BL/6 mouse model of acute inflammation assessed as changes in body weight at 80 mg/kg, ip for 3 days pre-treated for 3 days followed by LPS challenge 24 hrs after last dose and measured 5 hrs post LPS challenge. To be noted: in vivo. It counts as organism-based. In short, it runs like this:
(§2)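 Female C57BL/6 mice (12−16 weeks), n = 10 per group, dosed IP once daily on days −3 to −1, then challenged with 300 μg LPS IP 24 h after the last dose. Body weight and signs of acute toxicity were monitored during the pretreatment period.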

The subject of series [9] is Mus musculus. The series can be described thus: Toxicity in LPS-challenged C57BL/6 mouse model of acute inflammation at 10 mg/kg, ip for 3 days pre-treated for 3 days followed by LPS challenge 24 hrs after last dose and measured 5 hrs post LPS challenge. Format: organism-based. To be noted: in vivo. In short, it runs like this: as §2
The test system of series [10] is Mus musculus. The series can be described thus: Toxicity in LPS-challenged C57BL/6 mouse model of acute inflammation at 80 mg/kg, ip for 3 days pre-treated for 3 days followed by LPS challenge 24 hrs after last dose and measured 5 hrs post LPS challenge. It counts as organism-based. Conditions: in vivo. In short, it runs like this:
as §2

The subject of series [11] is Mus musculus. The series can be described thus: Toxicity in LPS-challenged C57BL/6 mouse model of acute inflammation assessed as changes in body weight at 10 mg/kg, ip for 3 days pre-treated for 3 days followed by LPS challenge 24 hrs after last dose and measured 5 hrs post LPS challenge. It counts as organism-based. To be noted: in vivo. In a few lines: as §2

For `N#Cc1ccc(S(=O)(=O)N(CC(=O)O)c2ccc(N(CC(=O)O)S(=O)(=O)c3ccc(C#N)cc3)c3ccccc23)cc1`, the solubility (in general, the dissolved amount per volume that the medium holds) in series [1] (read-out: solubility) stood at 1100 µg/mL (≈ 1820 µM). For the same molecule, the logD – broadly, lipophilicity at a set pH, counting ionised and neutral species – in series [2] is 0.65. The half-inhibitory concentration (IC50) (as a rule, the concentration at which inhibition is half-maximal) on Keap1/Nrf2 was determined as 118 nM.

In the case of `COc1ccc(S(=O)(=O)N(CC(=O)O)c2ccc(N(CC(=O)O)S(=O)(=O)c3ccc(OC)cc3)c3ccccc23)cc1`, the solubility in [1] (read-out: solubility) turned out to be 388 µg/mL (≈ 631 µM).

Turning to `COc1ccc(S(=O)(=O)N(CC(=O)O)c2ccc(N(CC(=O)O)S(=O)(=O)c3ccc(OC)cc3)c(OC)c2)cc1`, the IC50 at Keap1/Nrf2 was 602 nM.

`C[C@@H]1C[C@H]2[C@@H]3CCC4=CC(=O)C=C[C@]4(C)[C@@]3(F)[C@@H](O)C[C@]2(C)[C@@]1(O)C(=O)CO`: the inhibition result in the series with Mus musculus [3], in the series with Mus musculus [4], with Mus musculus [5], in the series on Mus musculus [6] and in the series on Mus musculus [7] was “Active” in each case.

Molecule `CCCCc1ccc(S(=O)(=O)N(CC(=O)O)c2ccc(N(CC(=O)O)S(=O)(=O)c3ccc(CCCC)cc3)c3ccccc23)cc1` yielded a solubility in series [1] of 0.006 µg/mL (≈ 0.009 µM). Besides, the logD in series [2] was 1.89. At Keap1/Nrf2, this molecule displayed a concentration for half-maximal inhibition (IC50) of 42.2 nM.

For the molecule `Cc1cc(C)c(S(=O)(=O)N(CC(=O)O)c2ccc(N(CC(=O)O)S(=O)(=O)c3c(C)cc(C)cc3C)c3ccccc23)c(C)c1`, in [1] (read-out: solubility), the solubility came to 20 µg/mL (≈ 31.3 µM). The same molecule came in with a pH-dependent lipophilicity (logD) in series [2] of 3.44. Further, the IC50 on Keap1/Nrf2 came to 979 nM.

Turning to `COc1cccc(S(=O)(=O)N(CC(=O)O)c2ccc(N(CC(=O)O)S(=O)(=O)c3cccc(OC)c3)c3ccccc23)c1`, in series [1] (read-out: solubility), the solubility came out at 16 µg/mL (≈ 26 µM). Further, in series [2], the logD amounted to 0.89. The molecule further gave an IC50 on Keap1/Nrf2 of 66.1 nM.

Take `O=C(O)CN(c1ccc(N(CC(=O)O)S(=O)(=O)c2ccccc2)c2ccccc12)S(=O)(=O)c1ccccc1`: the solubility in series [1] (read-out: solubility) was determined as 183 µg/mL (≈ 330 µM). The molecule also registered a logD in [2] of 0.45. On Keap1/Nrf2, this molecule showed an IC50 of 34.3 nM.

Turning to `CC(=O)Nc1ccc(S(=O)(=O)N(CC(=O)O)c2ccc(N(CC(=O)O)S(=O)(=O)c3ccc(NC(C)=O)cc3)c3ccccc23)cc1`, the Activity result with Mus musculus [8], in the series with Mus musculus [9], in the series with Mus musculus [10] and in the series on Mus musculus [11] was “Non-toxic” in each case. Further, in [1] (read-out: solubility), the solubility is 5000 µg/mL (≈ 7480 µM). This molecule came in with a logD in [2] of 1.02.

Take `O=C(O)CN(c1ccc(N(CC(=O)O)S(=O)(=O)c2ccc(Br)cc2)c2ccccc12)S(=O)(=O)c1ccc(Br)cc1`: the solubility in series [1] (read-out: solubility) was found to be 5.7 µg/mL (≈ 8 µM). In series [2], this molecule had a logD of 4.29. Moreover, the IC50 at Keap1/Nrf2 was found to be 36.5 nM.

As to `O=C(O)CN(c1ccc(N(CC(=O)O)S(=O)(=O)c2ccc(OC(F)(F)F)cc2)c2ccccc12)S(=O)(=O)c1ccc(OC(F)(F)F)cc1`, the solubility in series [1] (read-out: solubility) was 12.3 µg/mL (≈ 17 µM). Also, the logD in series [2] came out at 0.93. For the same molecule, the IC50 on Keap1/Nrf2 is 179 nM.

`COc1ccc(S(=O)(=O)N(CC(=O)O)c2ccc(N(CC(=O)O)S(=O)(=O)c3ccc(OC)cc3)cc2)cc1` registered an IC50 at Keap1/Nrf2 of 1450 nM.

For the molecule `O=C(O)CN(c1ccc(N(CC(=O)O)S(=O)(=O)c2ccc(Cl)cc2)c2ccccc12)S(=O)(=O)c1ccc(Cl)cc1`, in [1] (read-out: solubility), the solubility was 1200 µg/mL (≈ 1920 µM). In addition, the logD in series [2] stood at 2.11. This molecule showed an IC50 at Keap1/Nrf2 of 42.3 nM.

`COc1ccc(S(=O)(=O)N(CC(=O)O)c2cccc3c(N(CC(=O)O)S(=O)(=O)c4ccc(OC)cc4)cccc23)cc1` registered an IC50 at Keap1/Nrf2 of 1860 nM.

In turn, `Cc1ccc(S(=O)(=O)N(CC(=O)O)c2ccc(N(CC(=O)O)S(=O)(=O)c3ccc(C)cc3)cc2)cc1` yielded an IC50 on Keap1/Nrf2 of 966 nM.

For the molecule `O=C(O)CN(c1ccc(N(CC(=O)O)S(=O)(=O)c2ccc(F)cc2)c2ccccc12)S(=O)(=O)c1ccc(F)cc1`, in [1] (read-out: solubility), the solubility was determined as 3800 µg/mL (≈ 6430 µM). Moreover, the logD in [2] stood at 1.16. Further, on Keap1/Nrf2, the IC50 came to 54.3 nM.

On to `COc1ccc(S(=O)(=O)N(CC(=O)O)c2cc(C)c(N(CC(=O)O)S(=O)(=O)c3ccc(OC)cc3)cc2C)cc1`, for which the IC50 on Keap1/Nrf2 came out at 10200 nM.

Consider `Cc1ccc(S(=O)(=O)N(CC(=O)O)c2ccc(N(CC(=O)O)S(=O)(=O)c3ccc(C)cc3)c3ccccc23)cc1`, for which, in series [1] (read-out: solubility), the solubility was 248 µg/mL (≈ 426 µM). In series [2], this molecule gave a logD of 0.93. This molecule also gave a half-inhibitory concentration (IC50) on Keap1/Nrf2 of 18.1 nM.

For the molecule `O=C(O)CN(c1ccc(N(CC(=O)O)S(=O)(=O)c2ccc(C(F)(F)F)cc2)c2ccccc12)S(=O)(=O)c1ccc(C(F)(F)F)cc1`, in series [1] (read-out: solubility), the solubility was 12.3 µg/mL (≈ 17.8 µM). In series [2], this molecule showed a logD of 2.81. The same molecule gave an IC50 on Keap1/Nrf2 of 122 nM.

In the case of `O=C(O)CN(c1ccc(N(CC(=O)O)S(=O)(=O)c2cccc3ccccc23)c2ccccc12)S(=O)(=O)c1cccc2ccccc12`, the solubility in series [1] (read-out: solubility) worked out at 5 µg/mL (≈ 7.64 µM). In series [2], the logD stood at 3.9. The same molecule returned an IC50 on Keap1/Nrf2 of 47.4 nM.

`COc1ccc(S(=O)(=O)N(CC(=O)O)c2ccc(N(CC(=O)O)S(=O)(=O)c3ccc(OC)cc3)c(C)c2)cc1` displayed an IC50 on Keap1/Nrf2 of 1670 nM.

`CC(C)(C)c1ccc(S(=O)(=O)N(CC(=O)O)c2ccc(N(CC(=O)O)S(=O)(=O)c3ccc(C(C)(C)C)cc3)c3ccccc23)cc1`: the solubility in [1] (read-out: solubility) came to 1.6 µg/mL (≈ 2.4 µM). In [2], this molecule yielded a logD of 5.2. For the same molecule, at Keap1/Nrf2, the IC50 was 50.2 nM.
